In the library only some 4.7% were active in any assay of this set; here they are far more common.
MrgX1 agonist: human MrgX1 receptor agonism, primary screen; Q96LB2; actives 0.44% (n = 310,000); MrgX1-HEK293 cells, Fluo-4 calcium fluorescence, agonist mode; active compounds read high; B-score at 10 µM;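 active = calcium response B-score plate-corrected fluorescence ratio at least 3 library SD, with starting fluorescence B-score inside 5 SD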
Target sequence (Q96LB2 whole entry, looked up): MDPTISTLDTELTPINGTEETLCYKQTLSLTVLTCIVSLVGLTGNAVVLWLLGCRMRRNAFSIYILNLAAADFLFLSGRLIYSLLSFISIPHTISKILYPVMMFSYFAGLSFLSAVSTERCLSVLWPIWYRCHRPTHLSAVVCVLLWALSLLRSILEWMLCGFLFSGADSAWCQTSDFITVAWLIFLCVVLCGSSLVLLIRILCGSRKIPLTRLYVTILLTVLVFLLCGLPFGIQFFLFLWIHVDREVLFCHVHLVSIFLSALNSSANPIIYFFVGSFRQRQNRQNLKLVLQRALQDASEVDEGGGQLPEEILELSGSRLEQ
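Test system: HEK293 cells stably expressing human MrgX1 receptor; Input: fifteen thousand cells per well; Dosing: compound delivered in addition one of three; Schedule: overnight seeding, then 1 h dark dye loading; Technique: Fluo-4 NW calcium fluorescence; Measure: B-scored fluorescence response ratio; Controls: positive and negative controls per plate.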
MrgX1 allo act: allosterically activates human MrgX1 receptor signaling. Q96LB2. MrgX1-HEK293, Fluo-4 calcium flux, FDSS; active compounds read high. B-score at 10 µM. actives 0.63% (n = 310,000). AID 588675;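 active = plate-corrected calcium response at least 3 library SD above typical, normal starting fluorescence, not activating the receptor alone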;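 note: compound read alongside a low EC10 to EC30 dose of BAM8-22 agonist; peak minus trough fluorescence over baseline measured at the second addition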
KCC2 mod: modulators of human KCC2 chloride dependent transport; Q9H2X9; KCC2 cells, thallium flux FluoZin-2 fluorescence; B-score of Tl+ flux slope (higher = more flux/activation; lower = inhibition) at 10 µM; actives 2.2% (n = 190,000); AID 1456;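 active = thallium flux slope and its plate-corrected score both differing from the plate sample mean at a set confidence after two filtering rounds, in either direction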;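 note: slope of fluorescence scaled to starting intensity during 10 to 20 s after thallium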
RGS4 act: RGS4 potentiation or activation | HEK293 M3R/inducible RGS4, carbachol calcium flux Fluo4; active compounds read low | AID 463111 | B-score at 10 µM | actives 0.92% (n = 310,000);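 active = B-score of the integrated calcium signal more than 4 SD below the library mean, with starting fluorescence not abnormally high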;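 note: negative B-score means reduced calcium response which marks RGS4 activation or potentiation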
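Material: M3R-expressing HEK293 line, RGS4 induced by doxycycline | Schedule: Overnight RGS4 induction, 30 min dye load 37 °C, 20 min compound RT | Measured by: Fluo4 fluorescence kinetic imaging of calcium | Read-out: Integrated calcium ratio converted to B score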
RGS4 inh: human RGS4 inhibition | P49798 | HEK293 M3R/RGS4 inducible, Fluo-4 calcium flux; active compounds read high; triggered by carbachol at its EC20 | B-score at 10 µM | actives 0.45% (n = 310,000) | AID 463165;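 active = B-score, a plate-corrected calcium signal, over three deviations above library mean, with baseline fluorescence within five deviations of library mean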;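 note: RGS4 expression induced by doxycycline in cells with stable M3 receptor; B-score is computed from the integrated fluorescence ratio over baseline after carbachol; higher B-score means a larger calcium signal and so more RGS4 inhibition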
Target sequence (P49798 whole entry, looked up): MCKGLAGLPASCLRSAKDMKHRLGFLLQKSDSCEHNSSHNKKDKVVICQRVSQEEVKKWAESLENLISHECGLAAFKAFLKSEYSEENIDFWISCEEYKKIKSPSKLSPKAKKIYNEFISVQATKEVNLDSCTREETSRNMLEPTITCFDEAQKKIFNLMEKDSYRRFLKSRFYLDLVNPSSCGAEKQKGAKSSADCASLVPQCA
MrgX1 antag: human MrgX1 receptor antagonism, primary screen; B-score at 10 µM; MRGX1-HEK293 calcium flux, Fluo-4, BAM8-22 antagonism; active compounds read low; actives 1.3% (n = 310,000); AID 588676; Q96LB2;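 active = calcium-response B-score plate-corrected more than 3 library SD below zero, starting fluorescence within 5 deviations, no agonist response on first addition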;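 note: peak minus trough fluorescence over baseline after final BAM8-22 challenge near maximal dose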
Numbers stand for hits; i = inactive; nt = not tested or not shown.

SMILES	MrgX1 agonist	MrgX1 allo act	KCC2 mod	RGS4 act	RGS4 inh	MrgX1 antag
CN(C)c1ccc(-c2n(C)c3ccccc3[n+]2C)cc1	i	i	nt	i	i	-8.8
c1ccc(CSc2nnc(Cc3ccccc3)o2)cc1	i	i	i	i	i	i
CCCc1cc(C(=O)Nc2ccc(C(=O)c3ccc(C)cc3)cc2)n(C)n1	i	i	nt	-7.39	i	i
CCOC(=O)c1sc2cc([N+](=O)[O-])cc(SCC(=O)OC)c2c1N	i	i	i	i	i	-5.7
Cc1c(NC(=O)Nc2cccc(C(F)(F)F)c2)c(=O)n(-c2ccccc2)n1C	i	i	nt	i	i	i
CCOc1cc(/C=C/c2nc3cc(C)c(C)cc3s2)ccc1OCC(=O)N1CCOCC1	i	i	i	i	i	i
NS(=O)(=O)c1ccc(CCNC(=O)NC23CC4CC(CC(C4)C2)C3)cc1	i	i	i	i	i	i
Cc1c(Cl)c([N+](=O)[O-])nn1Cc1ccc(C(=O)Nc2ccc(Cl)cn2)o1	i	i	i	i	i	-6.9
N#C/C(=C(/O)CSc1nnc(Cc2cccs2)n1C1CCCCC1)c1nc2ccccc2[nH]1	i	i	i	i	i	i
Cc1ccc(S(=O)(=O)N2CCCCC2)cc1C(=O)OC1CCCCC1=O (centres undefined)	i	i	nt	i	i	i
CCOC(=O)C1=C(CSc2nc(-c3ccccc3)ccc2C#N)OC(N)=C(C#N)C1c1cccnc1 (centres undefined)	i	i	i	i	i	-6.1
COc1ccc(/C=C2\C(=O)NC(=S)N2C(=O)c2ccc(F)cc2)cc1	i	i	3.4	i	i	i
Cc1sc2nc(C(C)C)nc(SCC(=O)NCc3ccco3)c2c1C	i	i	33	i	i	i
COc1cc(Cl)cc2c1Sc1ccccc1/C2=C/CCN(C)C	i	i	nt	-7.08	i	i
CC1(C)NC(=O)N(CC(=O)OCC(=O)NC(=O)c2ccccc2)C1=O	i	i	nt	i	i	i
CCC(Oc1ccc2c(=O)c(-c3ccccc3OC)coc2c1)C(=O)OCc1ccccc1 (centres undefined)	i	i	i	-7.6	i	i
COc1cccc(NC(=O)CN(C)C(=O)Cn2cnc3ccccc3c2=O)c1	i	i	nt	i	i	i
C/C(=N/NC(=O)CSc1nc2ccccc2n1C)c1ccc(O)cc1	i	i	i	i	i	-4.92
CCOCCCn1c(SCC(=O)Nc2oc(C)c3c(C)n[nH]c(=O)c23)nnc1-c1ccncc1	i	i	nt	i	i	i
Cc1cc(N2C(=O)C(O)=C(C(=O)c3ccc(C)o3)C2c2cccs2)no1 (centres undefined)	i	i	-3	i	i	i
O=[N+]([O-])c1c(Nc2ccccc2O)cc(Cl)c2nonc12	i	i	nt	i	i	-11.8
Cc1cc(NC(=O)c2ccc3c(c2)C(=O)N(c2cccc(C)c2C)C3=O)no1	i	i	nt	i	i	i
CNc1sc(C(=O)c2ccc(F)cc2)c(N)c1-c1nc2ccccc2s1	i	i	9.91	i	i	i
Cc1nc(SCc2ccc(C(=O)O)cc2)c2c(C)c(C)sc2n1	i	i	i	i	i	i
CC1CCN(Cc2cc(=O)oc3cc4c(cc23)CCCC4)CC1	i	8.5	i	i	i	i
SMILES	MrgX1 agonist	MrgX1 allo act	KCC2 mod	RGS4 act	RGS4 inh	MrgX1 antag
COc1ccc(OC)c2sc(N(CCCN(C)C)C(=O)c3ccc(S(=O)(=O)N4CCc5ccccc5C4)cc3)nc12	i	i	nt	-10.1	i	-6.15
Cc1noc(C)c1CSCC(=O)N(C)CC(=O)Nc1ccc(Cl)c(C(F)(F)F)c1	i	i	nt	i	i	i
CCOC(=O)CSCc1cn2cc(Cl)ccc2n1	i	i	i	i	i	i
COC(=O)c1cc(C(=O)c2cc(F)ccc2O)cn2c(=O)c3c(C)c(C)sc3nc12	i	i	nt	-6.95	i	-4.67
Cc1ccc(-c2nc(CN(C)Cc3cccc4cnccc34)c(C)o2)s1	28	i	i	i	i	i
CCN(Cc1cc(=O)n2ccsc2n1)Cc1nc2cc(OC)c(OC)cc2c(=O)[nH]1	i	i	i	i	i	i
Cc1cc(C(=O)N2CCCC(N3CCN(Cc4ccc5c(c4)OCO5)CC3)C2)n[nH]1 (centres undefined)	i	i	nt	i	i	i
O=C(COc1ccccc1F)NNC(=O)c1cccc(-n2cccc2)c1	i	i	nt	i	i	-5
Cc1cc2oc3cc(NCCC4CCCN4C)ccc3c(=O)c2cc1C (centres undefined)	i	i	nt	i	i	i
COc1cc(OC)c(OC)cc1/C=C1\Oc2cc(OS(C)(=O)=O)ccc2C1=O	i	i	i	i	i	-7.4
O=C(O)CC1(c2ccc(F)cc2)C2CC3CC(C2)CC1C3 (centres undefined)	i	i	nt	i	i	-6.69
C=CC[N@@+]12CC[C@]34c5ccccc5N5/C=C6\C7N(/C=C(\C53)[C@@H](C[C@@H]41)/C(=C/CO)C2)c1ccccc1[C@@]71CC[N@@+]2(CC=C)C/C(=C\CO)[C@@H]6C[C@@H]12 (some centres undefined)	i	i	nt	nt	nt	i
Cc1nn(Cc2ccc(Cl)cc2)c(C)c1NC(=O)CSc1n[nH]c(C)c1[N+](=O)[O-]	i	i	i	i	i	-4.81
Cc1ccc(N2C(=S)SC3CS(=O)(=O)CC32)cc1 (centres undefined)	i	i	i	i	i	-5.49
COc1ccc(CNc2oc(Cc3cccc4ccccc34)nc2C#N)cc1	i	i	-5.2	i	i	i
COc1ccc(/C=C/C(=O)C(C)(C)C)cc1OC	i	i	nt	i	i	i
Cc1nn(-c2ccc([N+](=O)[O-])cc2)c2c1C(c1cccc(Br)c1)N1C(=N2)C(=O)Nc2ccccc21 (centres undefined)	i	i	i	i	i	-5.8
CCc1noc(C)c1C(=O)N1CCCC(CCC(=O)NCc2cccc(OC)c2)C1 (centres undefined)	i	i	i	i	i	-6.47
Cc1ccc(S(=O)(=O)Nc2cc3c(C(=O)O)c(C)oc3c3ccccc23)c(C)c1	i	i	nt	i	i	i
Cc1cccc(OCc2nc(C#N)c(N3CCCC3)o2)c1	i	i	i	i	i	i
CCN1/C(=C/c2cccc[n+]2C)Sc2ccc(OC)cc21	i	i	nt	-7.52	i	-6.05
COc1cccc(NC(=O)Cc2ccccc2)c1	i	i	i	i	i	i
O=C(Nc1ccc(S(=O)(=O)N2CCCC2)cc1)c1ccc(OCC2CCCO2)cc1 (centres undefined)	i	i	i	i	i	i
O=c1cc(-c2ccccc2)c2cc(Cl)c(O)c(CN3CCOCC3)c2o1	i	9.79	i	i	i	i
Cc1ccccc1N=Nc1ccc(O)c2ncccc12	i	i	41.4	i	i	i
C#CCOCCOCCOCCNc1nc(N2CCN(C(=O)CCCCCCCCCCNC(=O)[C@@H](CCC(=O)O)n3cc(CCCCCN)nn3)CC2)nc(N2CCN(C(=O)CCCCCCCCCCNC(=O)[C@H](CCCCN)n3cc(C[C@@H](C)CC)nn3)CC2)n1	69.5	i	nt	nt	nt	i
CCOc1cc(C(=O)Nc2ccc(S(=O)(=O)NC3=NCCCCC3)cc2)cc(OCC)c1OCC	i	i	i	i	i	i

Source: PubChem (several laboratories)
